Mdm2 ligase inh: Mdm2 E3 ligase (human) inhibition. cell-based MDM2 ubiquitination luciferase reporter, 2 h; 0 = plate control, 100 = twice control, blank-subtracted. signal enhancement, % at 5 µM. Q00987. 210,000 tested, 0.11% active. AID 1230;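 active = signal enhancement of 30% or more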;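 note: luminescence tracks abundance of the self-degrading MDM2-luciferase fusion protein; higher signal means inhibition of MDM2 E3 ligase activity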
Target sequence (Q00987 whole entry, looked up, the tested form may be a part): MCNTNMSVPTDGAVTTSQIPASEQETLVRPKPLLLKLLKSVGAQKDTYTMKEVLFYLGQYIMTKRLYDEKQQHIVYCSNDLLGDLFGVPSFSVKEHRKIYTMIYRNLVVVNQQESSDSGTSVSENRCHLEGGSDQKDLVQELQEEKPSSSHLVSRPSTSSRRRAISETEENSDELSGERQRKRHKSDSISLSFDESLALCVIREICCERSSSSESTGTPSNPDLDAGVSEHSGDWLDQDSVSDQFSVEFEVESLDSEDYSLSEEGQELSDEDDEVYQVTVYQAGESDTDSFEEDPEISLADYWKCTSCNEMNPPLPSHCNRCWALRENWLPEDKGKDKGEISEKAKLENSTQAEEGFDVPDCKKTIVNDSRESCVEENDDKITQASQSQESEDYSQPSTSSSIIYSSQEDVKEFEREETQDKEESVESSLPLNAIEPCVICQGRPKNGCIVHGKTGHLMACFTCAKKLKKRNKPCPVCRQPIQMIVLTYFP
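Material: Stable MDM2–luciferase fusion reporter cells | Amount: 2000 cells seeded into each well | Dosing: One concentration, 5 µM, with 0.2% DMSO | Incubation: 4 h cell settling then 2 h compound exposure, 37 °C | Measured by: Luciferase luminescence | Read-out basis: % enhancement relative to plate controls after blank subtraction | Benchmarks: Control and blank well means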
Yeast lifespan up: extends the lifespan of yeast | 130,000 tested, 0.68% active | inhibition of the nicotinamide effect, % at 10 µM | S. cerevisiae growth with nicotinamide, OD615; deaD strain in restrictive glucose medium;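 active = inhibition above a set limit, placed 3 SD over the median of all compounds, cut at about 26% in these data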;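 note: 0% = nicotinamide-treated wells and 100% = cells grown without nicotinamide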
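Test system – modified budding yeast, DeaD strain · Compound – single dose 10 µM compound, 0.25% DMSO · Times – culture preincubation 4 h, compound exposure 48 h, both 30 °C · Detection – optical density (absorbance) at 615 nm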
Measles CPE: protection of cells from measles virus | protection (pct of control), % at 4 µM | Measles virus-infected cells, CPE protection, absorbance | AID 841 | 140,000 tested, 1.5% active; in the data active = protection mostly above about 24%, no sharp cut-off; inactive = mostly below about 26%
Yeast growth inh: yeast BB579 growth reduction in restrictive medium; S. cerevisiae BB579 growth, OD615, 48 h; inhibition, % at 10 µM; 140,000 tested, 0.51% active;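 active = inhibition above a set limit, 3 SD over the mean compound inhibition, cut at about 44% in these data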
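Detection: OD615 turbidity measurement; Material: Saccharomyces cerevisiae DeaD strain BB579, replicative lifespan model yeast; Timing: 48 h exposure, 30 °C; Doses: single 10 µM dose; Medium: CSMM-D restrictive synthetic medium containing dextrose (glucose); Controls: amphotericin B at 10 µg/mL as positive control.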
INS promoter inh: TRM-6 insulin promoter activity inhibition | TRM-6 cells, insulin promoter-eGFP reporter, imaging; reporter expression induced with tamoxifen | inhibition, % at 2 µM | 130,000 tested, 0.9% active | AID 1273;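 active = inhibition above the mean plus 3 SD, with well images judged a real hit on visual review, cut at about 60% in these data, passing the limit was not always enough; inconclusive = inhibition over the cutoff but images rejected on review; inactive = inhibition not above the cutoff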
RAM inhibit: yeast RAM network inhibition. S. cerevisiae dse1pr::URA3 reporter, 5-FOA growth OD615, 2 d; analog-sensitive cbk1-as2 kinase mutant strain. 190,000 tested, 1.8% active. inhibition, % at 50 µM;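 active = inhibition above a set limit, 3 SD over mean compound inhibition, cut at about 8.4% in these data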;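 note: 0% = DMSO-only wells with no growth and 100% = 10 µM 1-NA-PP1 full growth; inhibition rescues growth on 5-FOA so higher OD means more RAM inhibition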
An asterisk follows results filed as active. Only some compounds are listed: those with a hit (about 4% of all), similar ones and a draw of the others.

For CCOC(=O)c1cnn(-c2nc(-c3ccc(F)cc3)cs2)c1C(F)(F)F the results were Mdm2 ligase inh -12, Yeast lifespan up -7, Measles CPE 14, Yeast growth inh -10, INS promoter inh -20 and RAM inhibit 9.2*.
For O=C(c1ccccc1)N1CCN(c2ccc([N+](=O)[O-])cc2-n2cccc2)CC1 the results were Mdm2 ligase inh -3.
`Cc1cc(C)nc(SCc2cc(=O)c(OC(=O)c3ccco3)co2)n1` gave Yeast lifespan up 46*, Measles CPE 17, Yeast growth inh -24, INS promoter inh 30 and RAM inhibit 3.
Screening CC1(C)NC(=O)N(CC(O)COc2ccc(N3C(=O)c4ccccc4C3=O)cc2)C1=O (stereo not given) returned Mdm2 ligase inh -16, Yeast lifespan up 0, Measles CPE 47*, Yeast growth inh -3, INS promoter inh -43 and RAM inhibit 2.
For CCOC(=O)c1c(C)[nH]c(C(=O)OCC(=O)NC2CCS(=O)(=O)C2)c1C (stereo not given) the results were Mdm2 ligase inh -9, Yeast lifespan up -16, Measles CPE 18, Yeast growth inh 26, INS promoter inh 0 and RAM inhibit 0.
NNC(=O)c1ccc(COc2cccc3ccccc23)cc1 was read as Mdm2 ligase inh -15, Yeast lifespan up -8, Measles CPE 7, Yeast growth inh 90* and RAM inhibit -1.
Screening CCC(=O)c1ccc(OCC(=O)NCCc2ccccn2)cc1 returned Mdm2 ligase inh -6, INS promoter inh -8 and RAM inhibit 1.
For CC(NC(=O)C(=O)NCCC1=CCCCC1)c1ccccc1 (stereo not given) the results were Yeast lifespan up 1, Measles CPE 8, Yeast growth inh -2, INS promoter inh -3 and RAM inhibit 3.
For COCCSc1ccccc1C(=O)N1CCN(Cc2ccc3c(c2)OCO3)CC1 the results were Mdm2 ligase inh -22, Yeast lifespan up -7, Measles CPE 51*, Yeast growth inh 2, INS promoter inh 50 and RAM inhibit 1.
For CCOC(=O)COn1c(=O)c[n+]([O-])c2ccccc21 the results were Mdm2 ligase inh 1, Yeast lifespan up -3, Measles CPE 12, Yeast growth inh -25, INS promoter inh 100* and RAM inhibit 1.
CCOC(=O)c1c(NC(=O)C2C3CCC(O3)C2C(=O)O)sc2c1CCC(CC)C2 (stereo not given) was read as Mdm2 ligase inh -88, INS promoter inh 50 and RAM inhibit 0.
C/C(=N\Nc1c([N+](=O)[O-])c(C)nn1C)c1ccc(F)cc1F was read as Mdm2 ligase inh 6 and RAM inhibit 3.
For CC(C)c1ccc(-c2c(C#N)c(N)nc(SCC(=O)N3CCCCC3)c2C#N)cc1 the results were Mdm2 ligase inh -30, Yeast lifespan up 4, Measles CPE 33*, Yeast growth inh 12 and RAM inhibit 4.
Screening O=C(COC(=O)c1cc(Br)ccc1Cl)NC1CCCC1 returned Mdm2 ligase inh -11 and RAM inhibit 4.
`O=C(Nc1ccccc1N1CCN(C(=O)c2ccccc2)CC1)c1cc2ccccc2o1` gave Mdm2 ligase inh -17, Yeast lifespan up 4, Measles CPE 11, Yeast growth inh -32, INS promoter inh -181 and RAM inhibit 8.5*.
`CCn1c(=O)n(CC(=O)Nc2cc(OC)c(OC)c(OC)c2)c(=O)c2ccccc21` gave Mdm2 ligase inh 37*, Yeast lifespan up -1, Measles CPE 12, Yeast growth inh -42 and RAM inhibit 1.
Screening COc1ccc(/C=C2/C(=O)N(Cc3ccccc3)N=C2C)cc1 returned Mdm2 ligase inh -10, Yeast lifespan up 27*, Measles CPE 6, Yeast growth inh -56, INS promoter inh -10 and RAM inhibit 1.
Screening CCOC(=O)c1c(CN(C)C)n(-c2ccccc2)c2cc(Br)c(OC)cc12 returned Yeast lifespan up 26*, Measles CPE 11, Yeast growth inh -61, INS promoter inh -27 and RAM inhibit 1.
CC(C)(C)NC(=O)CN(C(=O)CN1C(=O)C(=O)c2ccccc21)C(C)(C)C was read as Mdm2 ligase inh -9 and RAM inhibit 0.
For Brc1ccc(-c2cnc(-c3cccs3)o2)cc1 the results were Mdm2 ligase inh 32*, Yeast lifespan up -30, Measles CPE 6, Yeast growth inh -13, INS promoter inh 45 and RAM inhibit 0.
